Assay results: ChEMBL document CHEMBL2029207, “Vascular barrier protective effects of eckol and its derivatives” (Bioorg Med Chem Lett, 2012)
The source made the active and inactive calls. The calls are words filed in the database; no cut-off is given here.

Assays:
[1] = tested on: HUVEC; test: Antiinflammatory activity in HUVEC cells assessed as inhibition of LPS-induced monocyte migration at 10 uM relative to LPS; format: functional; details: Homo sapiens
Summary of the method: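 Monocyte transendothelial migration was measured across HUVECs stimulated with LPS at 100 ng/ml. The read-out was a migration index, with percent inhibition calculated against LPS alone. Controls were PBS (negative) and kaempferol-3-O-sophoroside (positive). Values are mean ± S.D. of three independent experiments.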

[2] = species: Mus musculus; test: Antiinflammatory activity in mice assessed as inhibition of acetic acid-induced hyperpermeability at 10 uM relative to acetic acid
[3] = species: Mus musculus; test: Antiinflammatory activity in mouse assessed as inhibition of CMC-Na-induced leukocyte migration into peritoneal cavity at 10 uM relative to CMC-Na; format: functional
Summary of the method: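 Mice received 1.0% CMC–Na to induce leukocyte migration, with or without test agent. Leukocytes recovered from the peritoneal cavity were counted (×10^6). Percent inhibition is relative to CMC–Na alone, with PBS and kaempferol-3-O-sophoroside as controls. Values are mean ± S.D. of three experiments.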

[4] = tested on: HUVEC; test: Cytotoxicity against HUVEC cells assessed as decrease in cell viability up to 20 uM after 24 hrs; format: cell-based; details: human
Summary of the method: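 HUVECs were exposed to each agent for 24 h and then assessed in cell viability assays.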

[5] = tested on: HUVEC; test: Antiinflammatory activity in HUVEC cells assessed as inhibition of […]-induced monocyte binding to endothelial cells at 10 uM relative to control; details: Homo sapiens
[6] = tested on: HUVEC; test: Antiinflammatory activity in HUVEC cells assessed as inhibition of LPS-induced hyperpermeability at 10 uM relative to LPS; format: functional; details: Homo sapiens
Summary of the method: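 Primary HUVECs were stimulated with LPS at 100 ng/ml, with or without test agent. Permeability was read as albumin flux across the monolayer in a dual-chamber system, by ELISA at OD650. Percent inhibition is relative to LPS alone, with PBS as the negative control and kaempferol-3-O-sophoroside as the positive control. Values are mean ± S.D. of three experiments.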

| SMILES | inhibition at 10 µM [1] [%] | inhibition at 10 µM [2] [%] | inhibition (INH) [3] [%] | Activity [4] | inhibition [5] | inhibition at 10 µM [6] [%] |
| --- | --- | --- | --- | --- | --- | --- |
| Oc1cc(O)cc(Oc2c(O)cc(O)c3c2Oc2c(O)cc(O)cc2O3)c1 [ECKOL] | 59.6 | 52 | 61.7 | Non-toxic | Active | 56.5 |
| CC(=O)Oc1cc(OC(C)=O)cc(Oc2c(OC(C)=O)cc(OC(C)=O)c3c2Oc2c(OC(C)=O)cc(Oc4c(OC(C)=O)cc(Oc5c(OC(C)=O)cc(OC(C)=O)c6c5Oc5c(OC(C)=O)cc(OC(C)=O)cc5O6)cc4OC(C)=O)cc2O3)c1 | 50.3 | 59.5 | 56.7 | Non-toxic | – | 49.5 |
| COc1cc(OC)cc(Oc2c(OC)cc(OC)c3c2Oc2c(OC)cc(Oc4c(OC)cc(Oc5c(OC)cc(OC)c6c5Oc5c(OC)cc(OC)cc5O6)cc4OC)cc2O3)c1 | 37.6 | 34.7 | 32.4 | Non-toxic | – | 33 |
| Oc1cc(O)cc(Oc2c(O)cc(O)c3c2Oc2c(O)cc(Oc4c(O)cc(Oc5c(O)cc(O)c6c5Oc5c(O)cc(O)cc5O6)cc4O)cc2O3)c1 [DIECKOL] | 71.3 | 74.4 | 69.9 | Non-toxic | – | 74.9 |
| O=c1c(O[C@@H]2O[C@H](CO)[C@@H](O)[C@H](O)[C@H]2O[C@@H]2O[C@H](CO)[C@@H](O)[C@H](O)[C@H]2O)c(-c2ccc(O)cc2)oc2cc(O)cc(O)c12 | 69.5 | 73.9 | 69.6 | – | – | 76.6 |
